Data reported in ChEMBL document CHEMBL1125102, “Synthesis and biological evaluation of 2-styrylquinazolin-4(3H)-ones, a new class of antimitotic anticancer agents which inhibit tubulin polymerization” (J Med Chem, 1990).
In brackets after ≈: the same amount, converted by molar mass. Several values for one entry are separate records, joined by “and”; a condition that tells them apart may be missing. Equal values may be shown once.

Legend:
Tubulin = experiment: Inhibition of tubulin polymerization; format: functional
Outline: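 Glutamate-driven assembly: purified tubulin 1.0 mg/mL (10 μM) in 1.0 M monosodium glutamate pH 6.6, 1.0 mM MgCl2, 4% (v/v) DMSO, preincubated with drug 15 min at 37 °C, chilled, GTP added, then warmed 0→37 °C in cuvettes with turbidity read-out. IC50 = drug level halving extent of polymerization, obtained graphically in triplicate experiments.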

L1210 [1] = experiment: In vitro inhibition of L1210 murine leukemia cells by using MTT assay in cell culture; format: functional, cell-based; conditions: Mus musculus
Outline: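 L1210 murine leukemia cells in culture; cytotoxicity measured by MTT assay, reported as IC50 in μg/mL.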

L1210 [2] = experiment: In vivo inhibition of L1210 murine leukemia cells in mice (ip) at a dose of 200 mg/kg; format: functional, Mus musculus
Outline: (§1)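 L1210 murine leukemia in mice: tumor cells inoculated ip, drug injected ip one day later; efficacy expressed as % T/C at the stated dose.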

L1210 [3] = experiment: In vivo inhibition of L1210 murine leukemia cells in mice (ip) at a dose of 50 mg/kg; format: functional, Mus musculus; outline: as §1
L1210 [4] = experiment: In vivo inhibition of L1210 murine leukemia cells in mice (ip) at a dose of 100 mg/kg; format: functional, Mus musculus; outline: as §1
[5] = Antitumor activity against murine melanoma B16 cells was determined after (ip) administration of a dose of 100 mg/kg, ip; format: functional, Mus musculus; conditions: route intraperitoneal
MX1 [6] = experiment: Antitumor activity against human mammary tumor xenograft MX-1(SRC) cells was determined after (ip) administration of a dose of 60 mg/kg; format: functional
[7] = Antitumor activity against murine melanoma B16 cells was determined after (ip) administration of a dose of 400 mg/kg, ip; format: functional, Mus musculus; conditions: route intraperitoneal
MX1 [8] = experiment: Antitumor activity against human mammary tumor xenograft MX-1(SRC) cells was determined after (ip) administration of a dose of 120 mg/kg; format: functional
MX1 [9] = experiment: Antitumor activity against human mammary tumor xenograft MX-1(SRC) cells was determined after (ip) administration of a dose of 240 mg/kg; format: functional
P388 [10] = experiment: (§2) Antitumor activity against […] was determined after (ip) administration of a dose of 60 mg/kg; format: functional, Mus musculus
L1210 [11] = experiment: as §2; format: functional, Mus musculus
[12] = Antitumor activity against human melanoma xenograft LOX (SC) cells was determined after (ip) administration of a dose of 120 mg/kg; format: functional
[13] = Antitumor activity against murine melanoma B16 cells was determined after (ip) administration of a dose of 300 mg/kg, ip; format: functional, Mus musculus; conditions: route intraperitoneal
[14] = Antitumor activity against murine melanoma B16 cells was determined after (ip) administration of a dose of 50 mg/kg, ip; format: functional, Mus musculus; conditions: route intraperitoneal
[15] = Antitumor activity against murine sarcoma M531 cells was determined after (ip) administration of a dose of 240 mg/kg, ip; format: functional, Mus musculus; conditions: route intraperitoneal
[16] = Antitumor activity against human melanoma xenograft LOX (SC) cells was determined after (ip) administration of a dose of 60 mg/kg; format: functional
P388 [17] = experiment: (§3) Antitumor activity against murine leukemia P388 cells was determined after (ip) administration of a dose of 120 mg/kg; format: functional, Mus musculus
L1210 [18] = experiment: as §3; format: functional, Mus musculus
[19] = Antitumor activity against human melanoma xenograft LOX (SC) cells was determined after (ip) administration of a dose of 240 mg/kg; format: functional
[20] = Antitumor activity against murine sarcoma M531 cells was determined after (ip) administration of a dose of 120 mg/kg, ip; format: functional, Mus musculus; conditions: route intraperitoneal
[21] = Antitumor activity against murine melanoma B16 cells was determined after (ip) administration of a dose of 200 mg/kg, ip; format: functional, Mus musculus; conditions: route intraperitoneal
L1210 [22] = experiment: In vivo inhibition of L1210 murine leukemia cells in mice (ip) at a dose of 25 mg/kg; format: functional, Mus musculus; outline: as §1
L1210 [23] = experiment: In vivo inhibition of L1210 murine leukemia cells in mice (ip) at a dose of 240 mg/kg; format: functional, Mus musculus; outline: as §1
L1210 [24] = experiment: In vivo inhibition of L1210 murine leukemia cells in mice (ip) at a dose of 12 mg/kg; format: functional, Mus musculus; outline: as §1
L1210 [25] = experiment: […]; format: functional, Mus musculus; conditions: dose 150 mg/kg
Outline: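 Murine L1210 leukemia cells were inoculated intraperitoneally into mice. Drug was injected intraperitoneally one day after tumor inoculation. Therapeutic efficacy was read out as % T/C at the stated dose in mg/kg.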

Row | SMILES | IC50 (Tubulin) | IC50 (L1210 [1]) | T/C (L1210 [2]) | other results
1 | Oc1nc(/C=C/c2ccccc2)nc2cc(N3CCCCC3)c(F)cc12 | > 40 µM | 0.2 µg/mL (≈ 0.572 µM) | 85% | 
2 | Sc1nc(/C=C/c2ccccc2)nc2ccc(Cl)cc12 | > 40 µM | > 1 µg/mL |  | T/C (L1210 [3]): 94%
3 | Oc1nc(/C=C/c2ccccc2)nc2sccc12 | > 40 µM | > 1 µg/mL | 92% | 
4 | CN1CCN(c2cc3nc(/C=C/c4ccccc4)nc(O)c3cc2F)CC1 | > 40 µM | 0.2 µg/mL (≈ 0.549 µM) |  | T/C (L1210 [3]): 100%
5 | Nc1ccc2nc(/C=C/c3ccccc3)nc(O)c2c1 | > 40 µM | 0.6 µg/mL (≈ 2.28 µM) |  | 
6 | O=c1oc(/C=C/c2ccccc2)nc2c(O)nc(O)nc12 | > 40 µM | > 1 µg/mL |  | T/C (L1210 [3]): 94%
7 | Cc1cccc2nc(/C=C/c3ccccc3)nc(O)c12 | > 40 µM | 0.03 µg/mL (≈ 0.114 µM) | 100% | 
8 | Oc1nc(/C=C/c2ccccc2)nc2ccc(Cl)cc12 | 2.5 µM | 0.001 µg/mL (≈ 0.00354 µM) |  | T/C (L1210 [3]): 146%
9 | Oc1nc(/C=C/c2ccccc2)nc2ccc(I)cc12 | 1.4 µM | 0.3 µg/mL (≈ 0.802 µM) | 117% | 
10 | Oc1nc(/C=C/c2ccccc2)nc2c(Cl)cccc12 | > 40 µM | > 1 µg/mL |  | 
11 | Oc1ccc2nc(/C=C/c3ccccc3)nc(O)c2c1 | > 40 µM | 0.006 µg/mL (≈ 0.0227 µM) |  | T/C (L1210 [4]): 99%
12 | COc1ccc2nc(/C=C/c3ccccc3)[nH]c(=O)c2c1 | 2 µM | 0.001 µg/mL (≈ 0.00359 µM) |  | T/C [5]: 145%; T/C (MX1 [6]): 21%; T/C [7]: 190%; T/C (MX1 [8]): 16%; T/C (MX1 [9]): -81%; T/C (P388 [10]): 135%; T/C (L1210 [11]): 158%; T/C [12]: 142%; T/C [13]: 158%; T/C [14]: 129%; T/C (L1210 [3]): 173%; T/C [15]: 154%; T/C [16]: 142%; T/C (P388 [17]): 174%; T/C (L1210 [18]): 225%; T/C [19]: 153%; T/C [20]: 136%; T/C [21]: 197% and 141%
13 | COc1ccc2c(O)nc(/C=C/c3ccccc3)nc2c1 | 5.7 µM | 0.001 µg/mL (≈ 0.00359 µM) | 100% | 
14 | Cc1ccc2nc(/C=C/c3ccccc3)nc(O)c2c1 | 2 µM | 0.02 µg/mL (≈ 0.0762 µM) |  | T/C (L1210 [22]): 107%
15 | Oc1nc(CC(c2ccccc2)N2CCOCC2)nc2ccc(Cl)cc12 (configuration not stated) | > 40 µM |  | 125% | 
16 | Cc1nc(/C=C/c2ccccc2)nc(O)c1C | > 40 µM | > 1 µg/mL |  | T/C (L1210 [3]): 89%
17 | Oc1nc(Cc2ccccc2)nc2ccc(Cl)cc12 | > 40 µM | > 1 µg/mL |  | 
18 | Nn1c(/C=C/c2ccccc2)nc2ccc(Cl)cc2c1=O | > 40 µM | > 1 µg/mL |  | T/C (L1210 [3]): 90%
19 | Oc1nc(/C=C/c2ccccn2)nc2ccc(Cl)cc12 | > 40 µM | 0.61 µg/mL (≈ 2.15 µM) | 91% | 
20 | Oc1nc(/C=C/c2ccccc2)nc2cc(Cl)c(F)cc12 | > 40 µM | 0.007 µg/mL (≈ 0.0233 µM) |  | T/C (L1210 [4]): 111%
21 | Oc1nc(/C=C/c2ccccc2)nc2ccc(F)cc12 | 5.4 µM | 0.05 µg/mL (≈ 0.188 µM) |  | T/C (L1210 [4]): 129%

Row | SMILES | IC50 (Tubulin) | IC50 (L1210 [1]) | T/C (L1210 [2]) | other results
22 | Oc1nc(/C=C/c2ccccc2)nc2ccc3ncccc3c12 | > 40 µM | 0.4 µg/mL (≈ 1.34 µM) |  | T/C (L1210 [3]): 95%
23 | O=c1[nH]c(/C=C/c2ccccc2)nc2ccccc12 | 11 µM | 0.02 µg/mL (≈ 0.0806 µM) |  | T/C (L1210 [23]): 133%
24 | O=c1[nH]c(=O)c2nc(/C=C/c3ccccc3)nc(O)c2[nH]1 | > 40 µM | > 1 µg/mL |  | T/C (L1210 [3]): 93%
25 | CCOc1ccc2nc(/C=C/c3ccccc3)nc(O)c2c1 | > 40 µM | 0.4 µg/mL (≈ 1.37 µM) |  | 
26 | Oc1nc(CCc2ccccc2)nc2ccc(Cl)cc12 | 7.3 µM | 0.01 µg/mL (≈ 0.0351 µM) | 113% | 
27 | CC(=O)Oc1ccc2nc(/C=C/c3ccccc3)nc(O)c2c1 | 4 µM | 0.3 µg/mL (≈ 0.979 µM) | 78% | 
28 | CCN(CC)CCCC(C)Nc1nc(/C=C/c2ccccc2)nc2ccc(Cl)cc12 (configuration not stated) | > 40 µM |  |  | T/C (L1210 [24]): 105%
29 | O=S1(=O)N=C(/C=C/c2ccccc2)Nc2ccccc21 | > 40 µM | > 1 µg/mL | 91% | 
30 | COc1cc2nc(/C=C/c3ccccc3)nc(O)c2cc1OC | 3.3 µM | 0.03 µg/mL (≈ 0.0973 µM) | 96% | 
31 | C/C=C/c1nc(O)c2ccccc2n1 | > 40 µM | > 1 µg/mL |  | 
32 | C/C=C/c1nc(O)c2cc(Cl)ccc2n1 | > 40 µM | > 1 µg/mL | 95% | 
33 | Oc1nc(/C=C/c2ccccc2)nc2cc(Cl)ccc12 | 17 µM | > 1 µg/mL |  | 
34 | Oc1nc(/C=C/c2ccccc2)nc2cccc(Cl)c12 | > 40 µM | > 1 µg/mL |  | T/C (L1210 [4]): 100%
35 | Cn1c(/C=C/c2ccccc2)nc(=O)c2cc(Cl)ccc21 | > 40 µM | 0.04 µg/mL (≈ 0.135 µM) |  | T/C (L1210 [3]): 96%
36 | O=c1c2cc(Cl)ccc2nc2n1NC(c1ccccc1)C2 (configuration not stated) | > 40 µM | > 1 µg/mL |  | 
37 | Oc1nc(C#Cc2ccccc2)nc2ccc(Cl)cc12 | > 40 µM | 0.002 µg/mL (≈ 0.00712 µM) | 125% | 
38 | Nc1ccccc1C(=O)Oc1ccc2nc(/C=C/c3ccccc3)nc(O)c2c1 | > 40 µM | > 1 µg/mL |  | T/C (L1210 [25]): 99%
39 | COc1ccc2nc(CC(c3ccccc3)N3CCCCC3)nc(O)c2c1 (configuration not stated) | 14 µM | 0.001 µg/mL (≈ 0.00275 µM) |  | T/C (L1210 [4]): 107%
40 | CN1CCN(C(Cc2nc(O)c3cc(Cl)ccc3n2)c2ccccc2)CC1 (configuration not stated) | 5.3 µM |  |  | T/C (L1210 [4]): 100%
41 | Cc1nc(O)c2cc(Cl)ccc2n1 | > 40 µM | > 1 µg/mL |  | 
42 | Oc1nc(/C=C/c2ccccc2)nc2ccc(Br)cc12 | 2 µM | 0.01 µg/mL (≈ 0.0306 µM) |  | T/C (L1210 [22]): 133%
